In all, about 2,100 compounds went through this assay and about 75 (4%) were called active.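 How the source made its calls: active means calcium fluorescence trace judged by eye to show a response, as agonist, enhancer of the glutamate response, or inhibitor; inactive means trace judged by eye to show no response.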 What follows is part of a selection rich in actives, with near analogues and random picks from the rest.

Metabotropic glutamate receptor 8 (Rattus norvegicus), sequence (P70579 whole entry, looked up): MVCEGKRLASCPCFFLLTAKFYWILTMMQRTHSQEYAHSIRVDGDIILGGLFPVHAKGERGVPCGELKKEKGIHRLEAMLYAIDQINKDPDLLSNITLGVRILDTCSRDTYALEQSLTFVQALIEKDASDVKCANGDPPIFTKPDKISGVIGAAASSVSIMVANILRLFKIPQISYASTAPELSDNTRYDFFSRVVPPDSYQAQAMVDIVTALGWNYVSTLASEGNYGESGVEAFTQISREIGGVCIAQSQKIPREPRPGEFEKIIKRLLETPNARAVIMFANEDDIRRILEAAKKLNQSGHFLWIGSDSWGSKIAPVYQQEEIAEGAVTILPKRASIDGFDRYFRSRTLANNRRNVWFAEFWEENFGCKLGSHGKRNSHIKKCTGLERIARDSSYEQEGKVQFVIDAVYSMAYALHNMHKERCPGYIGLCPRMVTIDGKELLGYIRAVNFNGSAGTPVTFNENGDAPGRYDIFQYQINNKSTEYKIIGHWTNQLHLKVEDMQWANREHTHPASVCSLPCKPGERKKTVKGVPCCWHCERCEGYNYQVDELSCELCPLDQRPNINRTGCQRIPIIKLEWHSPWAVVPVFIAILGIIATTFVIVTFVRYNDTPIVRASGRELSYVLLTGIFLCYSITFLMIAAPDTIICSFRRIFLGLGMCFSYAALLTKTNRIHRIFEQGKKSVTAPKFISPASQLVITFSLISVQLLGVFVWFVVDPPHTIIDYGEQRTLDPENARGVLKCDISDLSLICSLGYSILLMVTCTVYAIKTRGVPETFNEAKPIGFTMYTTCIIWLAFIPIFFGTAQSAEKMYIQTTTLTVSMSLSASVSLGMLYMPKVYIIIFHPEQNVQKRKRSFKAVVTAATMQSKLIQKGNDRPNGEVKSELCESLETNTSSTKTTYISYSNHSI

The target of the test is Metabotropic glutamate receptor 8 (Rattus norvegicus) (UniProt P70579). The test can be described thus: rat mGlu8 modulation via Gqi9 calcium signal, confirmation, counter-screen for GIRK activator project, cell-based, HEK293 rmGlu8, Gqi9 chimera, Fluo-4 calcium (AID 623869). The note with it: HEK293 rmGlu8/Gqi9 calcium flux, Fluo-4 fluorescence; glutamate at EC20 added after compound. The method in brief:
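Material: rat mGlu8 HEK-293 cells with transient Gqi9; medium: HEPES-buffered HBSS, pH 7.4; reagent: EC20 glutamate; dosing: one dose, 20 µM addition solution, 0.2% DMSO; incubation: compound 4 min before glutamate, then 2 min recording; measured by: Fluo-4 calcium fluorescence, 1 Hz; evaluation: F/F0 fluorescence traces judged visually for each well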
Consider `C=CCn1c(O)c(N=NC(=O)OC(C)(C)C)c2ccccc21`, for which the outcome was “inactive; 0”.
The result for `Cc1ccc(-c2cc(-c3n[nH]c(=S)o3)c3ccccc3n2)cc1` reads “inactive; 0”; that for `CC(C)C1Cc2c(sc3[nH]c(=S)n(Cc4ccccc4)c(=O)c23)CO1` (stereo unspecified), “inactive; 0”; that for `Cc1oc(-c2ccccc2)nc1CS(=O)CC(=O)O` (stereo unspecified), “inactive; 0”.
Consider `Cc1sc2nc(C(C)C)nc(SCC(=O)NCc3ccco3)c2c1C`, for which the outcome was “inactive; 0”.
Consider `O=C(NC(=S)N1CCCc2ccccc21)c1ccc(Br)cc1`, for which the outcome was “inactive; 0”.
`COc1ccccc1C(=O)N1c2ccccc2Sc2ccccc21`: the outcome was “inactive; 0”.
For `CCCc1cc(-c2n[nH]c(=S)n2CC(C)C)cs1` the value was “inactive; 0”.
`Fc1ccc(/C=N/n2c(-c3cccs3)n[nH]c2=S)cc1`: the outcome is “inactive; 0”.
The result for `Cc1ccc(-c2cc(-c3ccccc3)[nH]c(=S)c2C#N)cc1` reads “inactive; 0”; that for `CCCN1C(=O)/C(=C/c2ccc(C)s2)NC1=S`, “inactive; 0”.
As for `C=C(C)CNC(=S)Nc1nc2c(cc1C(=O)OCC)CCCC2`, the outcome is “inactive; 0”.
As for `Cc1cc(C)c2nc(NC(=O)c3cc(C)on3)sc2c1`, the outcome is “inactive; 0”.
For `O=C(Nc1ccccc1)c1ccccc1NS(=O)(=O)c1ccc(Cl)s1` the value was “active; 1”; for `O=c1c2cc(Br)ccc2nc(-c2cccc(C(F)(F)F)c2)n1O`, “active; 1”; for `COC(=O)c1ccc(CSc2nnc(Nc3ccccc3OC)s2)o1`, “inactive; 0”.
The result for `Cc1ccccc1C(=O)NNC(=S)NC(=O)c1ccc(Cl)cc1Cl` reads “active; 1”; that for `Cc1cc(C)n(-c2nnc(C)n2/N=C/c2ccccc2OCc2ccccc2Cl)n1`, “inactive; 0”.
For `Cc1cc(C)c2[nH]c(=S)cc(C)c2c1` the value was “inactive; 0”; for `O=C(CC(O)(C(F)(F)F)C(F)(F)F)Nc1ccc(Cl)c(Cl)c1`, “active; 1”.
On to `c1cc2c(cc1C1=Nn3c(nnc3C3CCCCC3)SC1)OCO2`, for which the outcome is “inactive; 0”.
The result for `CSc1ccccc1NC(=O)Nc1ccc(Cl)cc1` reads “inactive; 0”.
For `COc1ccc2nc(N3C(=O)/C(=C/c4ccccc4)NC3=S)sc2c1` the value was “inactive; 0”; for `C=CCN(CC=C)C(=S)NC(=O)c1ccc(C)c(Br)c1`, “inactive; 0”; for `O=C(NCc1ccccc1)c1ccc2c(=O)n(CCCN3CCCC3=O)c(=S)[nH]c2c1`, “active; -1”.
With `CCOC(=O)c1c(NS(=O)(=O)Cc2ccccc2)sc2c1CCCC2`, the outcome is “inactive; 0”.
For `CC(Oc1ccc(Cl)cc1Cl)C(=O)NC(=S)N1CCc2ccccc21` (stereo unspecified) the value was “inactive; 0”.
For the compound `CCCc1nnc2n1N=C(c1ccc(OC)c(OC)c1)CS2`, the outcome is “active; 2”.
`COC(=O)c1ccccc1NC(=O)Nc1cnccn1`: the outcome is “inactive; 0”.
For `CSc1nc(N2CCOCC2)c2c(c1C#N)CC(C)(C)OC2` the value was “inactive; 0”; for `CCC1CCCCN1C(=S)NC(=O)c1ccc([N+](=O)[O-])cc1` (stereo unspecified), “inactive; 0”.
Consider `COC(=O)c1ccc(C(=O)NC(=S)Nc2nc3c(s2)CCCC3)cc1`, for which the outcome was “inactive; 0”.
For `CCCCNC(=S)NC(=O)c1ccc(Cl)cc1Cl` the value was “inactive; 0”; for `CC(Oc1ccc(Cl)cc1)C(=O)NNC(=S)NC(=O)c1ccco1` (stereo unspecified), “active; 1”; for `CCOC(=O)c1c2n(c3c(NCc4ccccc4)ncnc13)CCCC2`, “inactive; 0”.
The result for `COc1ccccc1C(=O)NNC(=S)NC(=O)c1ccco1` reads “inactive; 4”.
For `COC(=O)c1ccccc1NC(=S)NC(=O)c1ccccc1` the value was “inactive; 0”.
Regarding `CN(C)S(=O)(=O)c1cccc(NC(=S)Nc2ccc(Cl)cc2Cl)c1`, the outcome is “inactive; 4”.
For `Cc1onc(-c2ccccc2)c1C(=O)NNC(=S)NC(=O)c1ccc(Br)cc1` the value was “active; 1”.
For the compound `CNc1nc(Cl)nc(NC(C)(C)C)n1`, the outcome was “active; 2”.
The result for `COC(=O)C1=NN(C(=O)c2ccc(C)cc2)C(O)(c2ccc(Cl)cc2)C1` (stereo unspecified) reads “inactive; 4”.
For `CC(C)COn1c(=S)[nH]c2ccccc2c1=O`, the outcome is “inactive; 0”.
In the case of `O=C(NC(=S)Nc1ccccc1)c1cc(-c2ccccc2)nc2ccccc12`, the outcome is “inactive; 0”.
The result for `CN(C(=O)CSC1=Nc2ccccc2C2=NC(c3ccccc3)C(=O)N12)C1CCCCC1` (stereo unspecified) reads “inactive; 0”; that for `CCCOc1ccc(C(=O)NNC(=S)NC(=O)CC)cc1`, “inactive; 0”.
The result for `CCOC(=O)c1ccccc1NC(=O)CSc1nnc(COc2ccccc2C)n1C` reads “inactive; 0”; that for `Cc1ccccc1C(=O)Nc1ccccc1C(=O)N/N=C\c1ccco1`, “inactive; 0”; that for `COC(=O)c1sccc1NC(=O)CSc1ccccc1NS(=O)(=O)c1cc(Cl)ccc1Cl`, “inactive; 0”.
In the case of `Cc1ccccc1-n1c(SCc2ccccn2)nc2n[nH]c(C)c2c1=N`, the outcome was “active; 2”.
The result for `O=C(NNC(=O)c1cccs1)Nc1cccc(Cl)c1` reads “inactive; 0”.
For `CCCN(CCC)C(=S)NC(=O)c1ccc(Cl)cc1Cl` the value was “inactive; 0”; for `O=C(NC(=S)Nc1ccccn1)c1ccco1`, “inactive; 0”; for `O=C(NC(NC(=S)Nc1ccc(Cl)cc1Cl)C(Cl)(Cl)Cl)c1cccc([N+](=O)[O-])c1` (stereo unspecified), “inactive; 4”.
With `COc1ccccc1/C=C/C(=O)NC(=S)N(C)C1CCCCC1`, the outcome was “inactive; 0”.
For `CCCc1ccc(OCC(=O)NNC(=S)NC(=O)c2ccco2)cc1`, the outcome was “inactive; 3”.
For `Cc1[nH]n(-c2ccc(Cl)cc2)c(=O)c1/C=N/c1nnc(-c2ccccc2)s1` the value was “inactive; 0”; for `CCCCCC(=O)NC(=S)NNC(=O)c1ccc([N+](=O)[O-])cc1`, “active; 1”.
`O=C(c1cc(-c2ccccc2)on1)N1CCCC1`: the outcome was “inactive; 0”.
The result for `O=C1NC(=S)/C(=C\c2ccc(-c3ccccc3Cl)o2)S1` reads “inactive; 3”; that for `Oc1c(C=NCc2ccncc2)sc2ccccc12`, “active; 2”.
The result for `O=C(c1ccco1)N1CCN(c2ncnc3scc(-c4cccs4)c23)CC1` reads “active; 2”; that for `CCOC(=O)c1c(NC(=S)NC)sc2c1CC(C)(C)SC2`, “inactive; 0”; that for `Cc1ccc(NC(=S)NNc2ncc(C(F)(F)F)cc2Cl)c(C)c1`, “inactive; 0”.
For the compound `O=C(CNC(=S)NC(=O)c1cccs1)c1ccccc1`, the outcome is “inactive; 0”.
`COc1ccc(C(=O)NNC(=S)NC(=O)c2ccco2)cc1`: the outcome is “inactive; 4”.
The result for `COC(=O)c1sc(NC(=S)NC(=O)c2ccccc2)nc1C` reads “inactive; 0”.
For `COc1ccc(CCNC(=O)CSc2nnc(-c3ccc(F)cc3)c3ccccc23)cc1OC` the value was “inactive; 0”.
With `COc1cc(/C=C2\SC(=S)NC2=O)ccc1OS(=O)(=O)c1ccccc1`, the outcome was “active; 2”.
For `C=CCNC(=S)Nc1nc2c(cc1C(=O)OCC)CCCC2` the value was “active; 2”.
For `Cc1ccc(C)c(N=C2CCCN2Cc2ccccc2)c1C#N` the value was “inactive; 0”; for `CCOC(=O)c1sc2ncnc(NCc3ccco3)c2c1C`, “active; 2”; for `COc1ccccc1C1=Nn2c(nnc2C2CCCCC2)SC1`, “inactive; 0”.
The result for `COC(=O)c1ccccc1NC(=S)NC(=O)COc1ccc(C)cc1` reads “inactive; 0”; that for `COc1ccc(N2CCCn3c2nc2c3c(=O)n(Cc3ccccc3F)c(=O)n2C)c(OC)c1`, “inactive; 0”.
Take `CCc1nc(SCC(=O)N2CC(=O)Nc3ccccc32)c2c(C)c(C)sc2n1`: the outcome was “inactive; 0”.
The result for `O=C(NN=c1c(=O)c2ccccc2c1=O)c1ccccc1` reads “inactive; 0”; that for `CC(C)C(=O)Nc1ccccc1N1CCN(C(=O)c2ccccc2)CC1`, “inactive; 0”.
For `Cc1cccc(N2C(=O)CS/C2=N\NC(=O)c2ccc(Cl)cc2)c1C` the value was “active; 2”; for `CCCc1cc(-c2n[nH]c(=S)n2C(C)c2ccccc2)cs1` (stereo unspecified), “inactive; 0”.
`Cc1ccnc(NC(=S)NC(=O)c2cccs2)c1`: the outcome was “inactive; 0”.
For `O=C(CCc1ccccc1)NNC(=S)NC(=O)c1ccc(Cl)cc1`, the outcome was “active; 1”.
For `O=C(NC(=S)NNC(=O)c1cccs1)c1ccc(Br)o1` the value was “active; 1”.
As to `C=CCN(CC=C)C(=S)NC(=O)c1ccc(OC)c(Br)c1`, the outcome was “inactive; 0”.
For `CC(C)Sc1nc2c(c(=O)[nH]1)C(c1cccs1)C1=C(CC(C)(C)CC1=O)N2` (stereo unspecified), the outcome was “inactive; 0”.
For `C=COCCNC(=O)Nc1ccc(Cl)c(Cl)c1` the value was “inactive; 4”; for `COC(=O)c1ccccc1NC(=S)NC(=O)COc1ccccc1`, “inactive; 0”.
In the case of `O=c1c(-c2ccccc2)nc(-c2ccccc2)cn1O`, the outcome was “inactive; 0”.
As to `CCCc1ccc(C(=O)N2CCN(c3ccccc3OCC)CC2)cc1`, the outcome is “inactive; 0”.
On to `CCC1c2ccc(C)n2CCN1C(=O)Nc1ccccc1C(=O)OC` (stereo unspecified), for which the outcome was “active; 2”.
For `COc1ccc(CN(CCC#N)C(=S)NC(=O)c2ccccc2)cc1` the value was “inactive; 0”.
For `Brc1ccccc1-c1nnc2sc(-c3ccc4c(c3)OCCO4)nn12` the value was “inactive; 0”; for `CCCc1cc(-c2n[nH]c(=S)n2Cc2ccccc2)cs1`, “active; -1”; for `CSCSC1=C(C#N)C(c2ccccc2Cl)C(C(C)=O)=C(C)N1` (stereo unspecified), “inactive; 0”.
As for `CCCCNC(=S)NC(=O)c1ccc([N+](=O)[O-])cc1`, the outcome was “inactive; 0”.
For `Cc1cccc(C(=O)NC(=S)Nc2ccccc2C(F)(F)F)c1` the value was “inactive; 0”; for `O=C(NC(=S)Nc1ccccc1N1CCOCC1)c1ccco1`, “inactive; 0”.
As to `S=C(Nc1ccc(Oc2ccccc2)cc1)NC1CCCC1`, the outcome was “active; 2”.
The result for `O=C(Nc1nc(-c2ccccc2)c(-c2ccccc2)o1)c1ccc(F)cc1` reads “inactive; 0”; that for `COc1cc(/C=C2/SC(=S)NC2=O)ccc1OS(=O)(=O)c1ccc(C)cc1`, “inactive; 0”; that for `O=C(NC(=S)Nc1ccccc1Cl)c1csnn1`, “inactive; 0”.
The result for `CNC(=S)N/N=C1\C(=O)c2cccc3cccc1c23` reads “inactive; 0”; that for `O=C(NC(=S)N1CCCCC1)c1cccs1`, “inactive; 0”.
On to `O=C(NC(=S)N1CCCc2ccccc21)c1ccc(Cl)cc1`, for which the outcome is “inactive; 0”.
For `O=C(O)c1ccccc1C(=O)Nc1ccc(-c2csc(-c3ccccc3)n2)cc1` the value was “active; 1”.
Consider `CCOc1ccc2nc(/N=C/c3c(C)[nH]n(-c4ccc(C)cc4)c3=O)sc2c1`, for which the outcome was “inactive; 0”.
Take `Cc1ccc(-c2csc3ncnc(N4CCN(C(=O)c5ccccc5)CC4)c23)cc1`: the outcome was “inactive; 0”.
For the compound `Cc1ccc(C(=O)NNc2nc3ccccc3nc2C(F)(F)F)cc1`, the outcome is “inactive; 0”.
The result for `Cc1ccccc1C(=O)NNC(=O)C(=O)Nc1cccc(Cl)c1C` reads “inactive; 0”; that for `O=C(NC(=S)N1CCN(Cc2ccccc2)CC1)c1ccccc1`, “inactive; 0”.
`CCCn1c(=O)c2ccccc2n2c(SCc3nc4ccccc4s3)nnc12`: the outcome is “inactive; 0”.
`CCC(=O)n1nc(-c2cccnc2)nc1NCc1ccc(OC)cc1`: the outcome was “inactive; 0”.

These data come from PubChem BioAssay AID623869 (Vanderbilt High Throughput Screening Facility, 2012).
